The values that follow come from ChEMBL document CHEMBL1127072, “Discovery and synthesis of methyl 2,5-dimethyl-4-[2- (phenylmethyl)benzoyl]-1H-pyrrole-3-carboxylate (FPL 64176) and analogues: the first examples of a new class of calcium channel activator” (J Med Chem, 1993).

Test [1] is filed under the species Cavia porcellus. Put plainly: Tested for the force increase in guinea pig atria. The test is classed as functional. The gist of the method:
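Inotropic activity was measured on guinea pig atria paced at 1 Hz. EC50 is the concentration that raises developed tension to 50% of the isoprenaline maximum.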

For test [2], the species on record is Cavia porcellus. Description: Tested for the force value required to increase developed tension to 50% of the isoprenaline maximum at 10 uM. It counts as functional.
The subject of test [3] is GH3. Description: Tested for 45 [Ca2+] uptake in rat pituitary growth hormone3 (GH3) cells. The test is classed as functional, cell-based. The gist of the method:
(§1)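 ⁴⁵Ca²⁺ uptake into rat pituitary GH3 cells depolarized with 50 mM K⁺, used as the measure of channel activation. EC50 is the test concentration producing 50% of the maximal uptake obtained with Bay K 8644.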

Test [4] concerns GH3. Description: Tested for the 50% of the maximal [Ca2+] uptake produced by Bay K 8644 at 1 uM in rats. It counts as functional, Rattus norvegicus.
Test [5] concerns GH3. Put plainly: Tested for the increase in [Ca2+] uptake into rat pituitary growth hormone3 (GH3) cells. The test is classed as functional, cell-based. The gist of the method:
as §1

Test [6] deals with GH3. Description: Tested for the increase in [Ca2+] uptake into rat pituitary growth hormone3 (GH3) cells at 10 uM. It counts as functional. The note with it: read-out: Inhibition. In short, it runs like this: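 Rat pituitary GH3 cells were depolarized with 50 mM K⁺ and ⁴⁵Ca²⁺ uptake was measured at a single 10 µM test concentration. Response is expressed relative to the maximal uptake produced by Bay K 8644.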

Test [7] is filed under the species Cavia porcellus. Description: Tested for the force increase in guinea pig atria at 100 uM. The test is classed as functional. The following applies: read-out: Inhibition. In short, it runs like this: (§2)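 Guinea pig atria paced at 1 Hz, with developed tension recorded at a single test concentration (10, 30 or 100 µM). The increase is given as a percentage of the isoprenaline maximum.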

The species named for test [8] is Cavia porcellus. Description: Tested for the force increase in guinea pig atria at 10 uM. The test is classed as functional. The gist of the method: as §2
The subject of test [9] is GH3. Description: Tested for the inhibition of [Ca2+] uptake into rat pituitary growth hormone3 (GH3) cells at 10 uM. It counts as functional.
For test [10], the species on record is Cavia porcellus. Description: Tested for the force increase in guinea pig atria at 30 uM. It counts as functional. In short, it runs like this:
as §2

The species named for test [11] is Cavia porcellus. Description: Tested for the force value required to increase developed tension to 50% of the isoprenaline maximum at 0.3 uM. The test is classed as functional.
The test system of test [12] is GH3. Put plainly: Tested for the 50% of the maximal [Ca2+] uptake produced by Bay K 8644 at 10 uM in rats. The test is classed as functional, Rattus norvegicus.

Consider `COC(=O)C1=C(C)NC(C)=C([N+](=O)[O-])C1c1ccccc1C(F)(F)F` (centres undefined), for which the EC50 in [1] is 1.95 µM; in test [3] it was 0.015 µM. Further, the Max turned out to be 61% in test [2] and 100% in test [4].
Consider `COC(=O)c1c(C)[nH]c(C)c1C(=O)c1ccccc1C`, for which the EC50 in [1] came to 9.47 µM; in test [5], 3.6 µM.
For the molecule `COC(=O)c1c(C)[nH]c(C)c1C(=O)c1ccccc1[N+](=O)[O-]`, the Ca2+ uptake increase (% of Bay K 8644 maximum) at 10 µM in test [6] turned out to be 0%. In addition, the Atrial force increase (% of isoprenaline maximum) at 100 µM in test [7] was 17%.
For `COC(=O)c1c(C)[nH]c(C)c1C(=O)c1ccccc1F`, the EC50 in test [1] amounted to 70 µM; in test [5], 1.3 µM.
`COC(=O)c1c(C(=O)c2ccccc2Cc2ccccc2)c[nH]c1C`: the figures for the EC50 in test [1] and in test [5] were 0.46 µM and 0.42 µM, respectively.
Consider `COC(=O)c1c(C)[nH]c(C)c1C(=O)c1c(Cl)cccc1Cl`, for which, in [6], the Ca2+ uptake increase (% of Bay K 8644 maximum) at 10 µM is 0%. For the same molecule, the Atrial force increase (% of isoprenaline maximum) at 100 µM in [7] turned out to be 0%.
As for `COC(=O)c1c(C)[nH]c(C)c1C(=O)c1ccccc1I`, the EC50 turned out to be 5.9 µM in test [1] and 3.4 µM in [5].
As for `COC(=O)c1c(C)[nH]c(C)c1C(=O)c1cc(Cl)ccc1Cl`, the values for the EC50 in test [1] and in [5] were 3.98 µM and 0.6 µM, respectively.
On to `COC(=O)c1c(C)[nH]c(C)c1C(=O)c1ccc(Cl)cc1Cl`, for which the Ca2+ uptake increase (% of Bay K 8644 maximum) at 10 µM in [6] came to 0%. This molecule registered an inhibition at 10 µM in test [8] of 40%.
Take `COC(=O)c1c(C)[nH]c(C)c1C(=O)c1ccccc1OC(=O)c1ccccc1O`: the EC50 in [1] turned out to be 3.8 µM; in test [5], 0.5 µM.
Turning to `COC(=O)c1c(C)[nH]c(C)c1C(=O)c1ccccc1`, the results for the EC50 in [1] and in test [5] were 21.9 µM and 5.4 µM, respectively.
`COC(=O)c1c(C)[nH]c(C)c1C(=O)c1cccc(Cl)c1Cl` gave an inhibition at 10 µM in [9] of 0%. Also, in [10], the inhibition at 30 µM turned out to be 18%.
Consider `COC(=O)c1c(C)[nH]c(C)c1C(=O)c1ccccc1OC`, for which, in [6], the Ca2+ uptake increase (% of Bay K 8644 maximum) at 10 µM was found to be 0%. Also, the Atrial force increase (% of isoprenaline maximum) at 100 µM in test [7] was 44%.
Regarding `COC(=O)c1c[nH]cc1C(=O)c1ccccc1Cc1ccccc1`, the values for the EC50 in test [1] and in test [5] were 2.1 µM and 6.2 µM, respectively.
Regarding `COC(=O)c1c(C)[nH]c(C)c1C(=O)c1ccccc1Cl`, the EC50 is 14 µM in test [1] and 3.3 µM in test [5].
With `COC(=O)c1c(C)[nH]c(C)c1C(=O)c1ccccc1C(F)(F)F`, the figures for the EC50 in test [1] and in test [5] were 4.84 µM and 4.3 µM, respectively.
In the case of `COC(=O)c1c(C)[nH]c(C)c1C(=O)c1ccccc1Cc1ccccc1`, the EC50 in [1] amounted to 0.049 µM; in [3], 0.016 µM. Also, the Max was 105% in test [11] and 383% in test [12].
Regarding `COC(=O)c1c[nH]c(C)c1C(=O)c1ccccc1Cc1ccccc1`, the 50% effective concentration (EC50) was 0.144 µM in test [1] and 0.089 µM in test [5].
`COC(=O)c1ccccc1C(=O)c1c(C)[nH]c(C)c1C(=O)OC`: the Ca2+ uptake increase (% of Bay K 8644 maximum) at 10 µM in test [6] was determined as 0%. Further, in [7], the Atrial force increase (% of isoprenaline maximum) at 100 µM was found to be 16%.
For `COC(=O)c1c(C)[nH]c(C)c1C(=O)c1ccccc1Br`, the values for the EC50 in test [1] and in [5] were 8.95 µM and 2.4 µM, respectively.

For orientation: EC50 means the concentration giving half of the maximal effect. A higher EC50 goes with a less potent agent. By inhibition is commonly meant the drop in the measured response relative to a control, in per cent. Low readings indicate a weak effect, high ones a strong effect.
